pIC50, pKd: −log10 of the molar value. In brackets after ≈: the same amount, converted by molar mass. Activity calls are given as the source filed them. The rule behind the calls is not given here.
Experiments:
[1] = molecular target: T1, Muscarinic acetylcholine receptor M1 (Homo sapiens, UniProt P11229); assay: Inhibition of recombinant human muscarinic M1 receptor
T1 sequence (P11229 whole entry): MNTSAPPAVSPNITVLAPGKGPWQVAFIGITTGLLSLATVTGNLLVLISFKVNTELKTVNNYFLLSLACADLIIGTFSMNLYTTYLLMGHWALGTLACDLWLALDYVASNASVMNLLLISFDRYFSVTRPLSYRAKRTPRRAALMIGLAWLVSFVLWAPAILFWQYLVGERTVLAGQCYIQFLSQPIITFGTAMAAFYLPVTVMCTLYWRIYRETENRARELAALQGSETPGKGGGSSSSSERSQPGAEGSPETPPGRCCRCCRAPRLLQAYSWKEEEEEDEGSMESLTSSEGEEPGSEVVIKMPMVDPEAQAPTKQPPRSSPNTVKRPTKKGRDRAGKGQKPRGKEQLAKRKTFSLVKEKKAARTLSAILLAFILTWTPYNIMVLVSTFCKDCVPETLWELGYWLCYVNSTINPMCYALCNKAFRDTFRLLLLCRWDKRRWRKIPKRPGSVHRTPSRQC

Histamine H1 receptor = Histamine H1 receptor (Homo sapiens, UniProt P35367); assay: Inhibition of recombinant human histamine H1 receptor
Histamine H1 receptor, sequence (P35367 whole entry): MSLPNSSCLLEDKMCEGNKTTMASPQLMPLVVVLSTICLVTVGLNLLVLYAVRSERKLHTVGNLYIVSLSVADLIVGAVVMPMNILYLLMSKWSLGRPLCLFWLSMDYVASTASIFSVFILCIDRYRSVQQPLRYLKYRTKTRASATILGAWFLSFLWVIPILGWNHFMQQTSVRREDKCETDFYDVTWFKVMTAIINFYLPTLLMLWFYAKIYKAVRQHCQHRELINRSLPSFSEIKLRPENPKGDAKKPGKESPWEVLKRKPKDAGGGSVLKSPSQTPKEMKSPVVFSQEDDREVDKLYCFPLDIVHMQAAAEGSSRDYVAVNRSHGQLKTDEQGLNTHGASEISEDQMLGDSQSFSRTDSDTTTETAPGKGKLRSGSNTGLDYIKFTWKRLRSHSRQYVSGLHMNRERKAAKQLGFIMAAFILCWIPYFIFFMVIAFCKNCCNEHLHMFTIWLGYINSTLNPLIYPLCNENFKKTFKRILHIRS

[2] = molecular target: T2, Serine/threonine-protein kinase PAK 1 (Homo sapiens, UniProt Q13153); assay: Inhibition of wild type phosphorylated form of PAK1 (249 to 545) (unknown origin) expressed in Escherichia coli using 5-Fluo-Ahx-AKRRRLSSLRA-COOH as substrate preincubated for 60 mins followed by substrate addition measured after 60 mins by Caliper assay
T2 sequence (Q13153 whole entry): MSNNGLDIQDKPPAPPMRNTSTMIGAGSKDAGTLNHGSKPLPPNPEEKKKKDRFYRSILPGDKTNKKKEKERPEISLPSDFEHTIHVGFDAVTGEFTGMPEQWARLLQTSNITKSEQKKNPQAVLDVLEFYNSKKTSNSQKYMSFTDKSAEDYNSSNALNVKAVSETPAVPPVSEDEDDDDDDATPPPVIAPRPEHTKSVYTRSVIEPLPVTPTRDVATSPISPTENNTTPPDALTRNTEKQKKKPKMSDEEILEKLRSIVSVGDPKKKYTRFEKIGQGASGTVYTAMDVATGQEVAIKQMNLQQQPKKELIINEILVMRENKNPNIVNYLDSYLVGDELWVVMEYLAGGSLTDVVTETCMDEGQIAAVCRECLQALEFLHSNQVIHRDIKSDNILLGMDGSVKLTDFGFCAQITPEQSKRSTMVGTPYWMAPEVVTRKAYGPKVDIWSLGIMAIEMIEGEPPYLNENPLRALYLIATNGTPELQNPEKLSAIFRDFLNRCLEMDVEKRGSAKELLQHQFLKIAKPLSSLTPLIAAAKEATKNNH

[3] = molecular target: T2, Serine/threonine-protein kinase PAK 1; assay: Inhibition of wild type dephosphorylated form of PAK1 (249 to 545) (unknown origin) expressed in Escherichia coli using 5-Fluo-Ahx-AKRRRLSSLRA-COOH as substrate preincubated for 60 mins followed by substrate addition measured after 60 mins by Caliper assay
[4] = molecular target: T3, Serine/threonine-protein kinase PAK 2 (Homo sapiens, UniProt Q13177); details: SU8686, 6 to 20 uM
T3 sequence (Q13177 whole entry): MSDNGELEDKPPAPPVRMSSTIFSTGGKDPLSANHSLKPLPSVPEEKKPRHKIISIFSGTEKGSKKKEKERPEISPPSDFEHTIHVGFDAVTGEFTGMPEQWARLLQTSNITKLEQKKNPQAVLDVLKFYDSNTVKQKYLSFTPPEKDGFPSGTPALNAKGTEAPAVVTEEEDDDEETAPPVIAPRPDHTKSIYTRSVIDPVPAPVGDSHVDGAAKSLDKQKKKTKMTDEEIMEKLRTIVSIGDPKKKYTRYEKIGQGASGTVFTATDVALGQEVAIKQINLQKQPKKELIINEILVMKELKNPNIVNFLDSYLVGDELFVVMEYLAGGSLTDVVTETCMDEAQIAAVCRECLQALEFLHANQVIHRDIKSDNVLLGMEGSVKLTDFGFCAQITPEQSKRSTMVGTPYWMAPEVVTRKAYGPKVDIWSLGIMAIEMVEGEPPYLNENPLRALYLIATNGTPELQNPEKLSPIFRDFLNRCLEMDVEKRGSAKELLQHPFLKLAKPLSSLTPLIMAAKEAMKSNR

[5] = Aqueous solubility of the compound at pH 4; format: physicochemical; details: buffer
[6] = molecular target: T3, Serine/threonine-protein kinase PAK 2; assay: Binding affinity to PAK2 (unknown origin) expressed in HEK293 cells after 1 hr by qPCR analysis; format: cell-based
Cytochrome P450 3A4 = Cytochrome P450 3A4 (Homo sapiens, UniProt P08684); assay: Inhibition of CYP3A4 midazolam site (unknown origin); format: ADME
Cytochrome P450 3A4, sequence (P08684 whole entry): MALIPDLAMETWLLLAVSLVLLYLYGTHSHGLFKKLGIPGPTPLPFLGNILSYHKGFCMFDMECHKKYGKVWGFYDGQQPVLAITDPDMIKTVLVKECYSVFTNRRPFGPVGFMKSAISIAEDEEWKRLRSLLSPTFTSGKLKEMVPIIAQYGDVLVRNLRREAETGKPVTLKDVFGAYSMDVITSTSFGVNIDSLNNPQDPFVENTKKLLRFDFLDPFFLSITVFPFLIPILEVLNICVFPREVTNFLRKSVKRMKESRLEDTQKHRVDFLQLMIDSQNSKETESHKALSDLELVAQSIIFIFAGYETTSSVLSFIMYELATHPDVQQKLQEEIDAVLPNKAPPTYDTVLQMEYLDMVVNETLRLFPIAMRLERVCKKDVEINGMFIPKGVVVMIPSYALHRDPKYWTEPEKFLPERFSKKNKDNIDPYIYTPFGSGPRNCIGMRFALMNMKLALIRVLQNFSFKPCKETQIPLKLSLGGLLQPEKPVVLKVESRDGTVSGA

[7] = Permeability of the compound by PAMPA; format: physicochemical
How it was run: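 PAMPA permeability was expressed as a calculated fraction absorbed (cFA).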

[8] = Apparent permeability across apical to basolateral side in human Caco2 cells; format: ADME, cell-based; details: Caco-2
[9] = Half life in rat liver microsomes; format: ADME
[10] = molecular target: T3, Serine/threonine-protein kinase PAK 2; details: SU8686, 0.21 uM
SU.86.86 [11] = assay: Cytotoxicity against human SU8686 cells assessed as growth inhibition at >2 uM after 5 days by CTG assay; format: functional, cell-based
[12] = molecular target: T3, Serine/threonine-protein kinase PAK 2; details: SU8686, 0.009 to 20 uM
SU.86.86 [13] = assay: Cytotoxicity against human SU8686 cells assessed as growth inhibition at 0.21 uM after 5 days by CTG assay in presence of PAK2 shRNA; format: functional, cell-based
[14] = Aqueous solubility of the compound at pH 6.8; format: physicochemical; details: buffer
Cytochrome P450 2D6 = Cytochrome P450 2D6 (Homo sapiens, UniProt P10635); assay: Inhibition of CYP2D6 (unknown origin); format: ADME
Cytochrome P450 2C9 = Cytochrome P450 2C9 (Homo sapiens, UniProt P11712); assay: Inhibition of CYP2C9 (unknown origin); format: ADME
[15] = molecular target: Serine/threonine-protein kinase PAK 3 (Homo sapiens, UniProt O75914); assay: Binding affinity to PAK3 (unknown origin) expressed in HEK293 cells after 1 hr by qPCR analysis; format: cell-based
Serine/threonine-protein kinase PAK 3, sequence (O75914 whole entry): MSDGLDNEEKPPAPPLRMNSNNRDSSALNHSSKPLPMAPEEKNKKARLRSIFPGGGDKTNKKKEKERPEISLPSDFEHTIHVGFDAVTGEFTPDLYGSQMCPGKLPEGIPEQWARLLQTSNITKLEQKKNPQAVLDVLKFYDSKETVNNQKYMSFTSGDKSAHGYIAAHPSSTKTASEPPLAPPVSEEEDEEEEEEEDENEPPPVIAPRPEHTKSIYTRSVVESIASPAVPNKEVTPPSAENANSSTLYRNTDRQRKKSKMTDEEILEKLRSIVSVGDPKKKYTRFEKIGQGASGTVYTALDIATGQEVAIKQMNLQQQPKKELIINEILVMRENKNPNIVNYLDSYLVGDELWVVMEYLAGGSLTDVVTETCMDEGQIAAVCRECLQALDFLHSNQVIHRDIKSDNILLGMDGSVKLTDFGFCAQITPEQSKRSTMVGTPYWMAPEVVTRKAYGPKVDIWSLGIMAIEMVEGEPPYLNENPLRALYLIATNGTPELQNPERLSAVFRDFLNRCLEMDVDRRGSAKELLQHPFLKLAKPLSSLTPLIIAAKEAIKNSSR

[16] = molecular target: T4, Serine/threonine-protein kinase PAK 4 (Homo sapiens, UniProt O96013); assay: Binding affinity to PAK4 (unknown origin) expressed in HEK293 cells after 1 hr by qPCR analysis; format: cell-based
T4 sequence (O96013 whole entry): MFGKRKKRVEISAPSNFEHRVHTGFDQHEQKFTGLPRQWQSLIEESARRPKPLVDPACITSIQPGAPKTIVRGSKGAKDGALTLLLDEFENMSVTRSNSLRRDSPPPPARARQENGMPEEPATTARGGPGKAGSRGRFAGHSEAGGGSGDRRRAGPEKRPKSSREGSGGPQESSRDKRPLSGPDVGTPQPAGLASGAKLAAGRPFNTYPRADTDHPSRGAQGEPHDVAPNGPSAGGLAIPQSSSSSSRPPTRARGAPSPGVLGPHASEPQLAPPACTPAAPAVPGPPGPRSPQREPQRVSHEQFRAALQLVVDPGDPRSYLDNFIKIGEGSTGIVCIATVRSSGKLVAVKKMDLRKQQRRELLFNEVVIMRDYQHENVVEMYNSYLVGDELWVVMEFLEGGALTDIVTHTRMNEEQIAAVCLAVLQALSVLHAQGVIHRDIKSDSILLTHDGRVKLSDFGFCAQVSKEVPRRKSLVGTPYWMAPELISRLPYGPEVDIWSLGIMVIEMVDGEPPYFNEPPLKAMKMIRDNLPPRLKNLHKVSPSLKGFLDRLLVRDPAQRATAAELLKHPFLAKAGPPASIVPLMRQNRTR

[17] = molecular target: T2, Serine/threonine-protein kinase PAK 1; assay: Binding affinity to PAK1 (unknown origin) expressed in HEK293 cells after 1 hr by qPCR analysis; format: cell-based
[18] = molecular target: T5, Serine/threonine-protein kinase PAK 6 (Homo sapiens, UniProt Q9NQU5); assay: Binding affinity to PAK6 (unknown origin) expressed in HEK293 cells after 1 hr by qPCR analysis; format: cell-based
T5 sequence (Q9NQU5 whole entry): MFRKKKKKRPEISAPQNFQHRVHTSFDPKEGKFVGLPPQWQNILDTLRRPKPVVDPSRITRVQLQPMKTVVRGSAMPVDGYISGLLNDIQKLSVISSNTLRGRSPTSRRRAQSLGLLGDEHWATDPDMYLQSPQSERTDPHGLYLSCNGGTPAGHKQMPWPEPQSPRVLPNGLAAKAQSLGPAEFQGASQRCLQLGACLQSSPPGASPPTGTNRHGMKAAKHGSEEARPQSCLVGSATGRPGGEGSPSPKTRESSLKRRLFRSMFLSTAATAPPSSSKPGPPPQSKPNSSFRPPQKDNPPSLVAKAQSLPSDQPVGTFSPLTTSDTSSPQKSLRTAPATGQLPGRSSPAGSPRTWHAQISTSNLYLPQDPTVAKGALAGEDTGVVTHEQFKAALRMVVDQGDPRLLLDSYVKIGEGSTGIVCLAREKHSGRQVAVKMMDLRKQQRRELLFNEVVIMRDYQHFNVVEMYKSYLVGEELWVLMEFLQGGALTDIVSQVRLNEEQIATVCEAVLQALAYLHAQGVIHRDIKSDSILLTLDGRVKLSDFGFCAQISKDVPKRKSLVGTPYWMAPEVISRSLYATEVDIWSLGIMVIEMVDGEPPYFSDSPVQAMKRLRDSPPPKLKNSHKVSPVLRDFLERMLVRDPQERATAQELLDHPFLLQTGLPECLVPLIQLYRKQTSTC

[19] = molecular target: T2, Serine/threonine-protein kinase PAK 1; assay: Non-ATP competitive inhibition of full-length human PAK1 assessed as phosphate incorporation onto MBP preincubated for 5 mins followed by Cdc42, MBP, and mixture of ATP and [32P]-gamma-ATP addition measured after 20 mins by scintillation counting analysis
[20] = molecular target: T5, Serine/threonine-protein kinase PAK 6; assay: Inhibition of full length human PAK6 assessed as phosphate incorporation onto MBP preincubated for 5 mins followed by Cdc42, MBP, and mixture of ATP and [32P]-gamma-ATP addition measured after 20 mins by scintillation counting analysis
[21] = molecular target: Serine/threonine-protein kinase PAK 5 (Homo sapiens, UniProt Q9P286); assay: Inhibition of full length PAK5 (unknown origin) expressed in HEK293 cells assessed as phosphate incorporation onto MBP preincubated for 5 mins followed by Cdc42, MBP, and mixture of ATP and [32P]-gamma-ATP addition measured after 20 mins by scintillation counting analysis; format: cell-based
Serine/threonine-protein kinase PAK 5, sequence (Q9P286 whole entry, the tested form may be a part): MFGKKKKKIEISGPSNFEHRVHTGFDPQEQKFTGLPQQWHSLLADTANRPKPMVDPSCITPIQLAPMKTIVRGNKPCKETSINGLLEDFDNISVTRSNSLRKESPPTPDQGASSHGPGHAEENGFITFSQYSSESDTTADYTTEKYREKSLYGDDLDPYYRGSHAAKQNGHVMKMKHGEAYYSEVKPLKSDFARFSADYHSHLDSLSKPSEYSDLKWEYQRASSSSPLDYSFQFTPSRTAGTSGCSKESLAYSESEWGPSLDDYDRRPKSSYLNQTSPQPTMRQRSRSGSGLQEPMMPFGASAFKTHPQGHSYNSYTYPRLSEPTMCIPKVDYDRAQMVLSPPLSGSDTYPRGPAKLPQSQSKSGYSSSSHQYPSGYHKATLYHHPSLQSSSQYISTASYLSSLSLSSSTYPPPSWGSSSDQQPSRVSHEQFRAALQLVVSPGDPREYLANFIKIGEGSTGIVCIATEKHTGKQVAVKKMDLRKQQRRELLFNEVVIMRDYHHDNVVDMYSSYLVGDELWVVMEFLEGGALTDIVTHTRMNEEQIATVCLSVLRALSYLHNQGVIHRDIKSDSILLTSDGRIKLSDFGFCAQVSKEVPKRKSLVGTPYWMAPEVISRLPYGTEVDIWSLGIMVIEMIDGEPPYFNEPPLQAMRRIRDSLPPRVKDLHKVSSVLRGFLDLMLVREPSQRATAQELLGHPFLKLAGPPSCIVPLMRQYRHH

[22] = molecular target: T4, Serine/threonine-protein kinase PAK 4; assay: Inhibition of PAK4 kinase domain (300 to 591) (unknown origin) assessed as phosphate incorporation onto MBP preincubated for 5 mins followed by Cdc42, MBP, and mixture of ATP and [32P]-gamma-ATP addition measured after 20 mins by scintillation counting analysis

Compound	pIC50 [1]	pIC50 (Histamine H1 receptor)	pIC50 [3]	pKd [6]	solubility [14] [µM]	pKd [15]	pKd [16]	pKd [17]	pKd [18]	also measured
CN1CCN(C2=Nc3cc(F)ccc3Nc3ccc(F)cc32)CC1	8.22	9.00	4.92							pIC50 [2]: 4.27
CC(C)NC(=O)N1CC[C@H](NC2=Nc3cc(F)ccc3N(CC(F)F)c3ccc(Cl)cc32)C1	< 4.52	< 4.52		6.40	55 (≈ 26.4 µg/mL)					inhibition [4]: Active; solubility [5]: > 1000 µM; INH (Cytochrome P450 3A4): 13.2 µM; permeability [7]: permeable; Papp A→B [8]: 0.428 ×10⁻⁶ cm/s; half-life [9]: 3.5 min; inhibition [10]: Active; growth inhibition (GI) (SU.86.86 [11]): Active; inhibition [12]: Active; growth inhibition (GI) (SU.86.86 [13]): Active; INH (Cytochrome P450 2D6): > 20 µM; INH (Cytochrome P450 2C9): 16.7 µM
CCN1c2ccc(F)cc2N=C(N[C@H]2CCN(C(=O)NC(C)(C)C)C2)c2cc(Cl)ccc21				5.96	< 4	< 4.40	< 4.40			
CCN1c2ccc(F)cc2N=C(N[C@H]2CCN(C(=O)OC(C)(C)C)C2)c2cc(Cl)ccc21			6.72	< 4.40		< 4.40	< 4.40	6.89	< 4.40	
Oc1ccc2ccccc2c1SSc1c(O)ccc2ccccc12										pIC50 [19]: 5.60; pIC50 [20]: < 5.00; pIC50 [21]: < 5.00; pIC50 [22]: < 5.00
CCN1c2ccc(F)cc2N=C(N2CCN(C)CC2)c2cc(Cl)ccc21			6.49	< 4.40		< 4.40	< 4.40	6.47	< 4.40	

Reference: ChEMBL document CHEMBL3608218, “Optimization of a Dibenzodiazepine Hit to a Potent and Selective Allosteric PAK1 Inhibitor” (ACS Med Chem Lett, 2015)
